# Source: ChEMBL document CHEMBL1138779, “Antitumor agents. 234. Design, synthesis, and biological evaluation of novel 4beta-[(4' '-benzamido)-amino]-4'-o-demethyl-epipodophyllotoxin derivatives” (2004)
# Where “and” joins values, the source holds several entries; their conditions need not be identical. Equal entries are not always repeated. Calls of active or inactive are those of the source. The calls are words filed in the database; no cut-off is given here.
# Experiments:
# KB [1] = experiment: Dose required to cause reduction in human nasopharyngeal KB cancer cells after 3 days incubation; format: functional; settings: 72 h, read-out: ED50 (the source's name)
# In short: (§1)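 Cells grown at 37 °C, humidified 5% CO2, in RPMI-1640 with 25 mM HEPES, […], 10% (v/v) FBS and 100 µg/mL kanamycin. Drug exposure for 3 days. ED50 (concentration giving 50% reduction in cell number) interpolated from dose–response data. Triplicate tests, variation no more than 5%; independent ED50 determinations varied no more than 30%.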
# HCT-8 = experiment: Dose required for reduction in human ileocecal HCT-8 cancer cells after 3 day incubation; format: functional; settings: HCT-8, 72 h, read-out: ED50 (the source's name); in short: as §1
# MCF7 = experiment: Dose required for reduction in human breast MCF-7 cancer cells after 3 day incubation; format: functional; settings: MCF7, 72 h, read-out: ED50 (the source's name); in short: as §1
# KB [2] = experiment: Dose required for reduction in camptothecin resistant human nasopharyngeal KB cancer cells after 3 days incubation; format: functional; settings: 72 h, read-out: ED50 (the source's name); in short: as §1
# 1A9 = experiment: Dose required to cause reduction in human ovarian 1A9 cancer cells after 3 days incubation; format: functional; settings: 1A9, 72 h, read-out: ED50 (the source's name); in short: as §1
# 1A9/ptx-10 = experiment: Dose required for reduction in paclitaxel resistant human ovarian 1A9-PTX10 cancer cells after 3 days incubation; format: functional; settings: 1A9/ptx-10, 72 h, read-out: ED50 (the source's name); in short: as §1
# CAKI-1 [3] = experiment: Dose required for reduction in human renal CAKI-1 cancer cells after 3 days incubation; format: functional; settings: CAKI-1, 72 h, read-out: ED50 (the source's name); in short: as §1
# KB [4] = experiment: Dose required for reduction in vincristine resistant human nasopharyngeal KB-VIN cancer cells after 3 days incubation; format: functional; settings: 72 h, read-out: ED50 (the source's name); in short: as §1
# U-87 MG = experiment: Dose required for reduction in human glioblastoma U-87-MG cancer cells after 3 days incubation; format: functional, U-87MG ATCC; settings: 72 h, read-out: ED50 (the source's name); in short: as §1
# PC-3 = experiment: Dose required for reduction in human prostate PC-3 cancer cells after 3 days incubation; format: functional; settings: PC-3, 72 h, read-out: ED50 (the source's name); in short: as §1
# KB [5] = experiment: Dose required for reduction in etoposide resistant human nasopharyngeal KB-7d cancer cells after 3 days incubation; format: functional; settings: 72 h, read-out: ED50 (the source's name); in short: as §1
# A549 = experiment: Dose required for reduction in human lung A549 cancer cells after 3 days incubation; format: functional; settings: A549, 72 h, read-out: ED50 (the source's name); in short: as §1
# KB [6] = experiment: Dose required for reduction in human nasopharyngeal KB-7d cancer cells after 3 days incubation; format: functional; settings: 72 h, read-out: ED50 (the source's name); in short: as §1
# [7] = biological target: T1, DNA topoisomerase II (Homo sapiens) (UniProt P11388+Q02880); experiment: Percentage of protein-linked DNA breaks in KB cells by [3H]thymidine incorporation at 5 ug/mL; format: functional, cell-based
# In short: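 [3H]thymidine-prelabelled KB cells (0.5 µCi/mL, overnight, 2 h chase) treated in duplicate with compound at 5 µg/mL for 1 h. Protein-linked DNA breaks read as potassium–SDS precipitable radioactivity, given as percent of the VP-16 control set at 100%.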
# [8] = biological target: T1, DNA topoisomerase II (Homo sapiens); experiment: Percentage of protein-linked DNA breaks in KB cells by [3H]thymidine incorporation; format: functional, cell-based; parameters: concentration or dose not given beside the values
# In short: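 KB cells labelled overnight with 0.5 µCi/mL [methyl-3H]thymidine ([…]), chased 2 h, then treated in duplicate with compound at 10 µg/mL for 1 h. Protein-associated DNA breaks measured as potassium–SDS precipitable radioactivity. Values expressed relative to VP-16 control set at 100%.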
# KB [9] = experiment: Ratio of ED50 for KB-7d cells to that of KB cells; format: functional, Homo sapiens
# In short: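 Relative resistance (fold) taken as ED50 against KB-7d divided by ED50 against KB. Both values come from 3-day drug exposure, with ED50 interpolated from dose–response data as the concentration reducing cell number by 50%.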
# CAKI-1 [10] = experiment: Dose required for reduction in human renal CAKI-1 cancer cells after 3 days incubation; NA = not applicable; format: functional, cell-based; in short: as §1
# KB [11] = experiment: Dose required to cause reduction in human nasopharyngeal KB-7d cancer cells after 3 days incubation; format: functional; settings: 72 h, read-out: ED50 (the source's name); in short: as §1
Compound,EC50 (KB [1]),EC50 (HCT-8) [µM],EC50 (MCF7) [µM],EC50 (KB [2]) [µM],EC50 (1A9) [µM],EC50 (1A9/ptx-10) [µM],EC50 (CAKI-1 [3]) [µM],EC50 (KB [4]) [µM],EC50 (U-87 MG) [µM],EC50 (PC-3) [µM],EC50 (KB [5]) [µM],EC50 (A549) [µM],EC50 (KB [6]) [µg/mL],Activity [7] [%],Activity [8] [%],Relative resistance (KB [9]),ED50 (CAKI-1 [10]),EC50 (KB [11]) [µg/mL]
COc1cc([C@@H]2c3cc4c(cc3[C@@H](NC(=O)[C@H](Cc3ccc(O)cc3)NC(=O)OCc3ccccc3)[C@H]3COC(=O)[C@H]23)OCO4)cc(OC)c1O,3.9 µM,77.7,17.4,9,0.94,5,> 100,> 100,100,94.8,11.9,15.9,,,,,,
COc1cc([C@@H]2c3cc4c(cc3[C@@H](Nc3ccc([N+](=O)[O-])cc3)[C@H]3COC(=O)[C@H]23)OCO4)cc(OC)c1O,0.2 µg/mL,,,,,,,,,,,,2,218,244,10,,
COc1cc([C@@H]2c3cc4c(cc3[C@@H](NC(=O)[C@@H](N)Cc3ccc(O)cc3)[C@H]3COC(=O)[C@H]23)OCO4)cc(OC)c1O,18.8 µM,> 100,41.7,44.8,3.3,> 5,,> 100,> 100,> 100,30.2,54.3,,,,,inactive,
COc1cc([C@@H]2c3cc4c(cc3[C@@H](Nc3ccc(C(=O)N[C@@H](C)C(=O)OCc5ccccc5)cc3)[C@H]3COC(=O)[C@H]23)OCO4)cc(OC)c1O,0.5 µg/mL and 900 nM,2.4,1.6,1.7,0.05,0.2,> 100,10.4,8,3.8,1.4,0.7,0.25,,210,0.5,,
COc1cc([C@@H]2c3cc4c(cc3[C@@H](Nc3ccc(C(=O)NCCc5ccc(O)cc5)cc3)[C@H]3COC(=O)[C@H]23)OCO4)cc(OC)c1O,0.02 µg/mL,,,,,,,,,,,,0.8,275,368,32,,
COc1cc([C@@H]2c3cc4c(cc3[C@@H](Nc3ccc(C(=O)NCCc5ccccc5)cc3)[C@H]3COC(=O)[C@H]23)OCO4)cc(OC)c1O,0.03 µg/mL,,,,,,,,,,,,0.5,227,,14,,
COc1cc([C@@H]2c3cc4c(cc3[C@@H](O[C@@H]3O[C@@H]5CO[C@@H](C)O[C@H]5[C@H](O)[C@H]3O)[C@H]3COC(=O)[C@H]23)OCO4)cc(OC)c1O [ETOPOSIDE],0.5 µg/mL and 300 nM,62.9,62.2,7,0.15,> 5,> 100,> 100,73.6,> 100,17.2,10.6,,100,100,>20,,> 10
COc1cc([C@@H]2c3cc4c(cc3[C@@H](Nc3ccc(NC(=O)[C@@H](Cc5ccc(O)cc5)NC(=O)OCc5ccccc5)cc3)[C@H]3COC(=O)[C@H]23)OCO4)cc(OC)c1O,0.49 µM,> 100,1.9,,0.0086,0.92,,> 100,> 100,> 100,,0.77,,,,,inactive,
COC(=O)[C@H](Cc1ccccc1)NC(=O)c1ccc(N[C@@H]2c3cc4c(cc3[C@@H](c3cc(OC)c(O)c(OC)c3)[C@H]3C(=O)OC[C@@H]32)OCO4)cc1,0.55 µg/mL and 1.4 µM,3.8,9.6,3.7,0.36,1.7,> 100,4.2,87.1,> 100,1.7,1.2,1,,226,1.8,,
